The record followed here is BindingDB's records for doi:10.1021/jm800913d (National Institute On Drug Abuse, 2008).

The target in assay [1] is Delta-type opioid receptor (Homo sapiens, UniProt P41143). Briefly: Displacement of [125I]IOXY from human recombinant delta opioid receptor expressed in CHO cells. A digest of the protocol:
(§1)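 Radioligand displacement run in CHO cells stably transfected to express the μ-, δ- or κ-opioid receptor, each receptor in its own line. The method follows the authors' earlier procedure. Each value comes from n=3 determinations.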

Assay [2] concerns the target Kappa-type opioid receptor (Homo sapiens, UniProt P41145). Briefly: Displacement of [125I]IOXY from human recombinant kappa opioid receptor expressed in CHO cells. A digest of the protocol:
as §1

The target of another assay is Mu-type opioid receptor (Homo sapiens, UniProt P35372). Briefly: Displacement of [125I]IOXY from human recombinant mu opioid receptor expressed in CHO cells. Summed up:
as §1

Delta-type opioid receptor, sequence (P41143 whole entry): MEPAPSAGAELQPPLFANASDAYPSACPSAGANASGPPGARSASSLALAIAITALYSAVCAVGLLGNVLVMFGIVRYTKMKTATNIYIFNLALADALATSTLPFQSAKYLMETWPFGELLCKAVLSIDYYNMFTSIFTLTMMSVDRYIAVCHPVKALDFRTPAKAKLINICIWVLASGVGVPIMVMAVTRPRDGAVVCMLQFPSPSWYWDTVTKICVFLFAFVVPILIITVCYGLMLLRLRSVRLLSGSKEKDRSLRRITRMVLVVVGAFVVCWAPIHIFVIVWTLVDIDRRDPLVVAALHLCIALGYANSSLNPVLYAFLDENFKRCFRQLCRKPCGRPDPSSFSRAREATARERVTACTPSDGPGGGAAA
Kappa-type opioid receptor, sequence (P41145 whole entry): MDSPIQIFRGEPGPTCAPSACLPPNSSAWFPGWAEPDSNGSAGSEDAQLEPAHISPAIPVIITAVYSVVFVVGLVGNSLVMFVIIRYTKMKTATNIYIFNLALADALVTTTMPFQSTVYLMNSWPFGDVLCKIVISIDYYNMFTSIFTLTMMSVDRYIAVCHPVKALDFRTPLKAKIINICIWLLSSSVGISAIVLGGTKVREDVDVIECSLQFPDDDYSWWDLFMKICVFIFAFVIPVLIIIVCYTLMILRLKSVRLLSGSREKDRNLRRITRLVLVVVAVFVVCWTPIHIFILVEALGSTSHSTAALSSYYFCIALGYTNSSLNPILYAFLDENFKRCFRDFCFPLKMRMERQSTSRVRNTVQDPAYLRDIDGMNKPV
Mu-type opioid receptor, sequence (P35372 whole entry): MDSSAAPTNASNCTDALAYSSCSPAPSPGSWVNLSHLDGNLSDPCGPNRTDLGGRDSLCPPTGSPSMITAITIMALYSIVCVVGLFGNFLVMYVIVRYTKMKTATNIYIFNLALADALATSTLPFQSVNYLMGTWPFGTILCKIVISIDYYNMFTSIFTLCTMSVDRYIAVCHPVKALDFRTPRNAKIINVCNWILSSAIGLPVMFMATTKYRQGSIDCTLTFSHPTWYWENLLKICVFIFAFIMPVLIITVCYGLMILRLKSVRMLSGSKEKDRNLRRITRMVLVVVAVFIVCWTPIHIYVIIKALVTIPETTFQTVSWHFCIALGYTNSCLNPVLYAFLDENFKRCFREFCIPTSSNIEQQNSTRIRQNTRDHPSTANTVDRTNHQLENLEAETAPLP

As for `CN1C[C@@H]2Oc3ccc(O)cc3[C@@]23CCC[C@@H]1C3` [(3R*,6aS*,11aR*)-1,3,4,5,6,11a-Hexahydro-2-methyl-2H-3,6a-methanobenzofuro[2,3-c]azocin-8-ol], the Ki in assay [1] was determined as 2.78 µM; in assay [2] it was 620 nM.
The corresponding values for `CN1C[C@@H]2Oc3c(O)cccc3[C@@]23CCC[C@@H]1C3` [(3R*,6aS*,11aR*)-1,3,4,5,6,11a-Hexahydro-2-methyl-2H-3,6amethanobenzofuro[2,3-c]azocin-10-ol] are 3.43 µM and 4820 nM.
Consider `Oc1cccc2c1O[C@H]1CN(CCc3ccccc3)[C@@H]3CCC[C@]21C3` [(3R*,6aS*,11aR*)-1,3,4,5,6,11a-Hexahydro-2-phenethyl-2H-3,6a-methanobenzofuro [2,3-c]azocin-10-ol], for which the Ki at Mu-type opioid receptor was 560 nM; in assay [1], 2.84 µM; in assay [2] it was 200 nM.
In the case of `CN1CC[C@@]23C[C@@H]1CC[C@H]2Oc1c(O)cccc13` [(4R*,6aS*,11bR*)-2,3,4,5,6,6a-Hexahydro-3-methyl-1H-4,11b-methanobenzofuro[3,2-d]azocine-8-ol], the Ki on Mu-type opioid receptor came to 3210 nM; in assay [2], 910 nM.
With `CN1CC[C@@]23C[C@@H]1CC[C@H]2Oc1ccc(O)cc13` [(4R*,6aS*,11bR*)-2,3,4,5,6,6a-Hexahydro-3-methyl-1H-4,11bmethanobenzofuro[3,2-d]azocine-10-ol], the figures for the Ki (at Mu-type opioid receptor; in assay [1]) were > 10000 nM and > 10 µM, respectively.
With `Oc1cccc2c1O[C@@H]1CC[C@H]3C[C@@]21CCN3CCc1ccccc1` [(4R*,6aS*,11bR*)-2,3,4,5,6,6a-Hexahydro-3-phenethyl-1H-4,11b-methanobenzofuro[3,2-d]azocine-8-ol], the figures for the inhibition constant (Ki) (on Mu-type opioid receptor; in assay [1]; in assay [2]) were 190 nM, 3.71 µM and 26 nM, respectively.
The corresponding values for `Oc1ccc2c(c1)[C@@]13CCN(CCc4ccccc4)[C@@H](CC[C@H]1O2)C3` [(4R*,6aS*,11bR*)-2,3,4,5,6,6a-Hexahydro-3-phenethyl-1H-4,11b-methanobenzofuro[3,2-d]azocine-10-ol] are 740 nM, 4.76 µM and 78 nM.
